{"source": "ChEMBL document CHEMBL1122147", "about": "“N,N'-Dialkyl-1,2-bis(hydroxyphenyl)ethylenediamines and N,N-dialkyl-4,5-bis(4-hydroxyphenyl)imidazolidines: syntheses and evaluation of their mammary tumor inhibiting activity” (1982)", "key": {"Rattus norvegicus [1]": {"tested_on": "Rattus norvegicus", "assay": "Inhibition of the DMBA-induced mammary carcinoma in 8 rats at 15 mg/kg dose; not significant", "assay_type": "functional", "summary_of_the_method": "(§1)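 Established DMBA-induced mammary carcinoma, Sprague-Dawley rats; compound in arachis oil sc three times weekly (Mon, Wed, Fri). Starting tumor area above 140 mm² per animal; percent increase of tumor area after 28 days of therapy, mean values; significance by Wilcoxon-Mann-Whitney U test.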"}, "[2]": {"molecular_target": "T1, Estrogen receptor (Mus musculus) (UniProt O08537+P19785)", "T1 sequence (O08537 whole entry, looked up)": "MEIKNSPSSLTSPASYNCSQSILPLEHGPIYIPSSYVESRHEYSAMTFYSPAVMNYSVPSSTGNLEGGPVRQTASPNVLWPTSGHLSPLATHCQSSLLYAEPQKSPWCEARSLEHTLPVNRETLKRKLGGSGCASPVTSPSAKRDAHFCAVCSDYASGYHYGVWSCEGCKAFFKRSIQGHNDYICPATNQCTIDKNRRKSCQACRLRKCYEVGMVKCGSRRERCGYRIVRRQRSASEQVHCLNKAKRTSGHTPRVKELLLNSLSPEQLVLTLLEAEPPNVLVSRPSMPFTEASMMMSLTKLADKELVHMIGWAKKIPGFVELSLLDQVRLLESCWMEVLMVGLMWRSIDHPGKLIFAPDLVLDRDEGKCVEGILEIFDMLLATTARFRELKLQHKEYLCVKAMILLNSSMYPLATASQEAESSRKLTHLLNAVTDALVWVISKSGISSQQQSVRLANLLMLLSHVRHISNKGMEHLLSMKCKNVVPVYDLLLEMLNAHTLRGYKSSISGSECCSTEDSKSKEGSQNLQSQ", "T1 sequence (P19785 whole entry, looked up)": "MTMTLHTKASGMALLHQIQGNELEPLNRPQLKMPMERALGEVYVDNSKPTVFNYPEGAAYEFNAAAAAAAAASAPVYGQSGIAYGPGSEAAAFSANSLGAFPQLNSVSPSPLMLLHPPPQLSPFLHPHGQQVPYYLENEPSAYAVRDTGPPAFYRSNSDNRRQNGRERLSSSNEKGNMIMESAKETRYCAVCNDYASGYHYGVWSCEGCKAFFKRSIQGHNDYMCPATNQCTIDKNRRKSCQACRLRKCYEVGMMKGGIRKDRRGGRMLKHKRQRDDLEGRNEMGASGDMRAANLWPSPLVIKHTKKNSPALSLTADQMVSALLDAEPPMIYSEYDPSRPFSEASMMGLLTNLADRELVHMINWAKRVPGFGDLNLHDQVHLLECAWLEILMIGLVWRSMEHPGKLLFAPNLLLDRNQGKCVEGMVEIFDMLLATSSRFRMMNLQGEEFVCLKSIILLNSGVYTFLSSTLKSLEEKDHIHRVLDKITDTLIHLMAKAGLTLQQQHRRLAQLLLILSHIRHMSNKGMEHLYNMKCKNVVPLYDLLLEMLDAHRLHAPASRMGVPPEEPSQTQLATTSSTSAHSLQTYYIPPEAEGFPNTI", "assay": "Binding affinity for murine Estrogen receptor", "assay_type": "protein assay"}, "Rattus norvegicus [3]": {"tested_on": "Rattus norvegicus", "assay": "Inhibition of the DMBA-induced mammary carcinoma in 11 rats at 25 mg/kg dose; not significant", "assay_type": "functional", "summary_of_the_method": "as §1"}, "[4]": {"molecular_target": "T1, Estrogen receptor (Mus musculus)", "assay": "(§2) Binding affinity for murine Estrogen receptor; No affinity", "assay_type": "protein assay"}, "[5]": {"molecular_target": "T1, Estrogen receptor (Mus musculus)", "assay": "as §2", "assay_type": "protein assay", "remark": "listed apart in the source"}, "MCF7 [6]": {"tested_on": "MCF7", "assay": "Incorporation of [3H]thymidine into estrogen-responsive MCF-7 human breast tumor cells at 10e-5 M", "assay_type": "functional", "summary_of_the_method": "(§3)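 MCF-7 cells plated in medium with 10% FCS, switched next day to 5% dextran-charcoal-stripped calf serum, medium renewed every 72 h. At ~60% confluence compounds added in ethanol (0.1% final), 60 h incubation; 1 μCi [3H]thymidine per well for last 2 h. Acid (10% Cl3AcOH)-precipitable counts from sonicate, dpm/dish, mean of six dishes ± SD.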"}, "MCF7 [7]": {"tested_on": "MCF7", "assay": "Incorporation of [3H]thymidine into estrogen-responsive MCF-7 human breast tumor cells at 10e-5 M; dpm/dish", "assay_type": "functional", "summary_of_the_method": "as §3"}, "MCF7 [8]": {"tested_on": "MCF7", "assay": "Incorporation of [3H]thymidine into estrogen-responsive MCF-7 human breast tumor cells at 10e-8 M with hexestrol", "assay_type": "functional", "summary_of_the_method": "as §3"}, "MCF7 [9]": {"tested_on": "MCF7", "assay": "Incorporation of [3H]thymidine into estrogen-responsive MCF-7 human breast tumor cells at 10e-8 M with hexestrol; dpm/dish", "assay_type": "functional", "summary_of_the_method": "as §3"}, "[10]": {"molecular_target": "T1, Estrogen receptor (Mus musculus)", "assay": "In vitro inhibition of murine Estrogen receptor", "assay_type": "protein assay", "parameters": "concentration or dose not given beside the values", "conditions": "concentration not given here"}, "Rattus norvegicus [11]": {"tested_on": "Rattus norvegicus", "assay": "Inhibition of the DMBA-induced mammary carcinoma in 10 rats at 20 mg/kg dose", "assay_type": "functional", "summary_of_the_method": "as §1"}, "Rattus norvegicus [12]": {"species_on_record": "Rattus norvegicus", "assay": "Dehydrogenase activity in regressing DMBA-induced mammary tumor in rats", "assay_type": "functional", "summary_of_the_method": "(§4)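 DMBA-induced rat mammary tumors, growing versus regressing, assayed for glucose-6-phosphate plus 6-phosphogluconate dehydrogenase and p-nitrophenylphosphatase activities (μM/mL); mean ± SD, growing vs regressing compared by Student's t test.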"}, "Rattus norvegicus [13]": {"species_on_record": "Rattus norvegicus", "assay": "p-Nitrophenylphosphatase activity in proliferating DMBA-induced mammary tumor in rats", "assay_type": "functional", "summary_of_the_method": "as §4"}, "Rattus norvegicus [14]": {"species_on_record": "Rattus norvegicus", "assay": "p-Nitrophenylphosphatase activity in regressing DMBA-induced mammary tumor in rats; not significant", "assay_type": "functional", "summary_of_the_method": "as §4"}, "Rattus norvegicus [15]": {"species_on_record": "Rattus norvegicus", "assay": "Dehydrogenase activity in proliferating DMBA-induced mammary tumor in rats", "assay_type": "functional", "summary_of_the_method": "as §4"}, "MCF7 [16]": {"tested_on": "MCF7", "assay": "Incorporation of [3H]thymidine into estrogen-responsive MCF-7 human breast tumor cells at 10e-8 M concentration with hexestrol; dpm/dish", "assay_type": "functional", "summary_of_the_method": "as §3"}}, "note": "The source made the active and inactive calls. The calls are words filed in the database; no cut-off is given here."}
{"smiles": "CCCCNC(c1ccc(O)cc1)C(NCCCC)c1ccc(O)cc1.Cl.Cl", "note": "(stereo not given)", "values": [{"measurement": "Increase", "setting": "Rattus norvegicus [1]", "result": 475, "unit": "%"}]}
{"smiles": "CCCCCCNC(c1ccc(O)cc1)C(NCCCCCC)c1ccc(O)cc1.Cl.Cl", "note": "(stereo not given)", "values": [{"measurement": "Ka", "setting": "[2]", "result": 320000, "unit": "M⁻¹"}, {"measurement": "Increase", "setting": "Rattus norvegicus [3]", "result": 132, "unit": "%"}]}
{"smiles": "CC(C)NC(c1ccc(O)cc1)C(NC(C)C)c1ccc(O)cc1", "note": "(stereo not given)", "values": [{"measurement": "Ka", "setting": "[2]", "result": 140000, "unit": "M⁻¹"}]}
{"smiles": "CCCCCCNC(c1ccc(OC)cc1)C(NCCCCCC)c1ccc(OC)cc1", "note": "(stereo not given)", "values": [{"measurement": "Ka", "setting": "[4]", "result": "inactive"}]}
{"smiles": "CCCCCNC(c1ccc(O)cc1)C(NCCCCC)c1ccc(O)cc1", "note": "(stereo not given)", "values": [{"measurement": "Ka", "setting": "[2]", "result": "2.2e+06", "unit": "M⁻¹"}]}
{"smiles": "CCCCCNC(c1ccc(OC)cc1)C(NCCCCC)c1ccc(OC)cc1", "note": "(stereo not given)", "values": [{"measurement": "Ka", "setting": "[5]", "result": "inactive"}]}
{"smiles": "CCCCNC(c1ccc(OC)cc1)C(NCCCC)c1ccc(OC)cc1", "note": "(stereo not given)", "values": [{"measurement": "Ka", "setting": "[4]", "result": "inactive"}, {"measurement": "Ka", "setting": "[5]", "result": "inactive"}]}
{"smiles": "CCCCNC(c1cccc(O)c1)C(NCCCC)c1cccc(O)c1", "note": "(stereo not given)", "values": [{"measurement": "Ka", "setting": "[2]", "result": "< 10000", "unit": "M⁻¹"}]}
{"smiles": "CCCCNC(c1cccc(OC)c1)C(NCCCC)c1cccc(OC)c1", "note": "(stereo not given)", "values": [{"measurement": "Ka", "setting": "[4]", "result": "inactive"}]}
{"smiles": "CCCCNC(c1ccccc1O)C(NCCCC)c1ccccc1O", "note": "(stereo not given)", "values": [{"measurement": "Ka", "setting": "[2]", "result": "inactive"}]}
{"smiles": "CCCCNC(c1ccccc1OC)C(NCCCC)c1ccccc1OC", "note": "(stereo not given)", "values": [{"measurement": "Ka", "setting": "[5]", "result": "inactive"}]}
{"smiles": "CCCNC(c1ccc(O)cc1)C(NCCC)c1ccc(O)cc1", "note": "(stereo not given)", "values": [{"measurement": "Ka", "setting": "[2]", "result": "1.1e+06", "unit": "M⁻¹"}]}
{"smiles": "CCCNC(c1ccc(OC)cc1)C(NCCC)c1ccc(OC)cc1", "note": "(stereo not given)", "values": [{"measurement": "Ka", "setting": "[4]", "result": "inactive"}]}
{"smiles": "CCNC(c1ccc(O)cc1)C(NCC)c1ccc(O)cc1", "note": "(stereo not given)", "values": [{"measurement": "Ka", "setting": "[2]", "result": "< 10000", "unit": "M⁻¹"}]}
{"smiles": "CCNC(c1ccc(OC)cc1)C(NCC)c1ccc(OC)cc1", "note": "(stereo not given)", "values": [{"measurement": "Ka", "setting": "[4]", "result": "inactive"}]}
{"smiles": "CNC(c1ccc(O)cc1)C(NC)c1ccc(O)cc1", "note": "(stereo not given)", "values": [{"measurement": "Ka", "setting": "[5]", "result": "inactive"}]}
{"smiles": "CNC(c1ccc(OC)cc1)C(NC)c1ccc(OC)cc1", "note": "(stereo not given)", "values": [{"measurement": "Ka", "setting": "[5]", "result": "inactive"}]}
{"smiles": "COc1ccc(C(NC(C)C)C(NC(C)C)c2ccc(OC)cc2)cc1", "note": "(stereo not given)", "values": [{"measurement": "Ka", "setting": "[4]", "result": "inactive"}]}
{"smiles": "CCCCNC(c1ccc(O)cc1)C(NCCCC)c1ccc(O)cc1.Cl.Cl", "note": "(racemic)", "values": [{"measurement": "Activity", "setting": "MCF7 [6]", "result": 79, "unit": "%"}, {"measurement": "Activity", "setting": "MCF7 [7]", "result": 10833}, {"measurement": "Activity", "setting": "MCF7 [8]", "result": 101, "unit": "%"}, {"measurement": "Activity", "setting": "MCF7 [9]", "result": 13942}]}
{"smiles": "CCCCN1CN(CCCC)C(c2ccc(O)cc2)C1c1ccc(O)cc1", "note": "(racemic) [listing 1 of 2 here]", "values": [{"measurement": "Increase", "setting": "Rattus norvegicus [1]", "result": 105, "unit": "%"}]}
{"smiles": "CCCCN1C(=S)N(CCCC)C(c2ccc(O)cc2)C1c1ccc(O)cc1", "note": "(racemic)", "values": [{"measurement": "inhibition", "setting": "[10]", "result": 75, "unit": "%"}]}
{"smiles": "CCCCN1C(c2ccc(O)cc2)C(c2ccc(O)cc2)N(CCCC)C1c1ccc(O)cc1", "note": "(racemic)", "values": [{"measurement": "inhibition", "setting": "[10]", "result": 48, "unit": "%"}]}
{"smiles": "CCCCN1C(c2ccc(O)cc2)C(c2ccc(O)cc2)N(CCCC)C1c1ccccc1", "note": "(racemic)", "values": [{"measurement": "inhibition", "setting": "[10]", "result": 39, "unit": "%"}]}
{"smiles": "CCCCN1CN(CCCC)C(c2ccc(O)cc2)C1c1ccc(O)cc1", "note": "(racemic) [listing 2 of 2 here]", "values": [{"measurement": "inhibition", "setting": "[10]", "result": 70, "unit": "%"}]}
{"smiles": "CCCCNC(c1ccc(O)cc1)C(NCCCC)c1ccc(O)cc1", "note": "(racemic)", "values": [{"measurement": "Ka", "setting": "[2]", "result": "3.6e+06", "unit": "M⁻¹"}]}
{"smiles": "CCCN1CN(CCC)C(c2ccc(O)cc2)C1c1ccc(O)cc1", "note": "(racemic)", "values": [{"measurement": "inhibition", "setting": "[10]", "result": 66, "unit": "%"}]}
{"smiles": "CCCCNC(c1ccc(O)cc1)C(NCCCC)c1ccc(O)cc1.Cl.Cl", "note": "(single isomer, unassigned; (+))", "values": [{"measurement": "Increase", "setting": "Rattus norvegicus [11]", "result": 112, "unit": "%"}, {"measurement": "Activity", "setting": "Rattus norvegicus [12]", "result": 101.8, "unit": "uM ml-1"}, {"measurement": "Activity", "setting": "Rattus norvegicus [13]", "result": 39.4, "unit": "uM ml-1"}, {"measurement": "Activity", "setting": "Rattus norvegicus [14]", "result": 48.4, "unit": "uM ml-1"}, {"measurement": "Activity", "setting": "Rattus norvegicus [15]", "result": 191.7, "unit": "uM ml-1"}]}
{"smiles": "CCCCN1CN(CCCC)C(c2ccc(O)cc2)C1c1ccc(O)cc1", "note": "(single isomer, unassigned; (+))", "values": [{"measurement": "inhibition", "setting": "[10]", "result": 3, "unit": "%"}]}
{"smiles": "CCCCNC(c1ccc(O)cc1)C(NCCCC)c1ccc(O)cc1", "note": "(single isomer, unassigned; (+))", "values": [{"measurement": "Ka", "setting": "[5]", "result": "2.1e+07", "unit": "M⁻¹"}]}
{"smiles": "CCCCNC(c1ccc(O)cc1)C(NCCCC)c1ccc(O)cc1.Cl.Cl", "note": "(single isomer, unassigned; (-))", "values": [{"measurement": "Increase", "setting": "Rattus norvegicus [11]", "result": 115, "unit": "%"}, {"measurement": "Activity", "setting": "Rattus norvegicus [12]", "result": 121.3, "unit": "uM ml-1"}, {"measurement": "Activity", "setting": "Rattus norvegicus [13]", "result": 42.8, "unit": "uM ml-1"}, {"measurement": "Activity", "setting": "Rattus norvegicus [14]", "result": 44.9, "unit": "uM ml-1"}, {"measurement": "Activity", "setting": "Rattus norvegicus [15]", "result": 183.3, "unit": "uM ml-1"}]}
{"smiles": "CCCCNC(c1ccc(O)cc1)C(NCCCC)c1ccc(O)cc1", "note": "(single isomer, unassigned; (-))", "values": [{"measurement": "Ka", "setting": "[5]", "result": 700000, "unit": "M⁻¹"}]}
{"smiles": "CCCCN1CN(CCCC)C(c2ccc(O)cc2)C1c1ccc(O)cc1", "note": "(stereo in doubt; 7c)", "values": [{"measurement": "inhibition", "setting": "[10]", "result": 75, "unit": "%"}]}
{"smiles": "CCCCN1CN(CCCC)C(c2ccc(O)cc2)C1c1ccc(O)cc1", "note": "(stereo in doubt; 7d)", "values": [{"measurement": "inhibition", "setting": "[10]", "result": 0, "unit": "%"}]}
{"smiles": "CC[C@H](c1ccc(O)cc1)[C@@H](CC)c1ccc(O)cc1", "note": "[HEXESTROL]", "values": [{"measurement": "Activity", "setting": "MCF7 [8]", "result": 120, "unit": "%"}, {"measurement": "Activity", "setting": "MCF7 [16]", "result": 16485}]}
{"smiles": "CC/C(=C(\\c1ccccc1)c1ccc(OCCN(C)C)cc1)c1ccccc1", "note": "[TAMOXIFEN]", "values": [{"measurement": "Activity", "setting": "MCF7 [8]", "result": 82, "unit": "%"}, {"measurement": "Activity", "setting": "MCF7 [16]", "result": 11225}]}
